Reference: ChEMBL document CHEMBL5352422, “Development of l-Dopa-containing diketopiperazines as blood-brain barrier shuttle” (Eur J Med Chem, 2022)
The source made the active and inactive calls. No cut-off for these calls is given here.

Columns and labels:
[1] = Stability of the compound in stimulated gastric fluid at 10 mg/ml pepsin by measuring half life measured upto 60 mins by HPLC analysis; assay type: ADME; conditions: simulated gastric fluid with pepsin
How it was run: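 USP simulated gastric fluid containing pepsin, preheated, in a 37 °C shaking water bath. Samples at 0, 15, 30 and 60 min were deproteinized with ice-cold acetonitrile containing 0.5% formic acid, centrifuged at 4 °C, filtered and analyzed by HPLC. Means of three experiments.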

[2] = Induction of DNA damage in rat Cerebral cortex cell assessed as total DNA damage score at 250 nM incubated for 24 hrs by Comet assay (reference value: 36.8 to 89.2); assay type: functional, Cerebral cortex neuron
[3] = test system: PC-12; assay: Inhibition of MPP+ induced GSH level in rat PC-12 cells at 100 nM preincubated with compound for 24 hrs followed by MPP+ treatment for 24 hrs by DTNB reagent based analysis; assay type: functional, cell-based; conditions: time 48.0 hrs
[4] = Induction of DNA damage in rat Cerebral cortex cell assessed as total DNA damage score at 100 nM incubated for 24 hrs by Comet assay (reference value: 36.8 to 89.2); assay type: functional, Cerebral cortex neuron
[5] = Stability of the compound in stimulated intestinal fluid at 10 mg/ml pancreatin by measuring half life measured upto 180 mins by HPLC analysis; assay type: ADME; conditions: simulated intestinal fluid with pancreatin
How it was run: (§1)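 USP simulated intestinal fluid containing pancreatin, in a 37 °C shaking water bath. Samples at 0, 60, 120 and 180 min were quenched with ice-cold acetonitrile containing 0.5% formic acid, centrifuged at 4 °C for 10 min, filtered and analyzed by HPLC. Means of three experiments ± SD.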

[6] = Induction of DNA damage in Primary human whole blood cell assessed as 8-OH-dG adducts formation at 500 nM incubated for 24 hrs by […] (reference value: 0.12 to 2.21 pg/ml); assay type: functional
[7] = Stability of the compound in hydrochloric acid buffer assessed as chemical hydrolysis by measuring half life at pH 1.2; assay type: physicochemical
How it was run: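 Chemical hydrolysis at 37 °C in hydrochloric acid buffer pH 1.2 or phosphate buffer pH 7.4. Remaining compound followed by HPLC with UV detection. t1/2 and k_obs are means of three experiments ± SD.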

[8] = Genotoxicity in human Lymphocyte assessed as micronuclei formation measured per 1000 cells at 100 nM incubated for 72 hrs giemsa staining based analysis (reference value: 4.5 to 17.9); assay type: toxicity, cell-based; conditions: 0.1 µM
How it was run: (§2)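 Human whole-blood lymphocyte cultures with phytohemagglutinin, incubated with compound for 72 h at 37 °C. Cytochalasin B added at 44 h. Cells fixed in ice-cold methanol/acetic acid 1:1, cytospun, Giemsa-stained. At least 1000 binucleated lymphocytes per concentration scored for micronuclei by one observer.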

[9] = Antioxidant activity against rat Cerebral cortex cell assessed as trolox equivalent of total antioxidant capacity at 100 nM incubated for 24 hrs (14.7 to 27.5 mmolequiv/L ); assay type: functional, Cerebral cortex neuron
[10] = Induction of DNA damage in rat Cerebral cortex cell assessed as 8-OH-dG adducts formation at 100 nM incubated for 24 hrs by […] (reference value: 0.14 to 1.92 pg/ml); assay type: functional, Cerebral cortex neuron
[11] = Genotoxicity in human Lymphocyte assessed as micronuclei formation measured per 1000 cells at 250 nM incubated for 72 hrs giemsa staining based analysis (reference value: 4.5 to 17.9); assay type: toxicity, cell-based; conditions: 0.25 µM; how it was run: as §2
[12] = test system: PC-12; assay: Cytoprotective activity against MPP+ induced cell death in rat PC-12 cells at 10 to 500 nM preincubated with compound for 24 hrs followed by MPP+ exposure for 24 hrs by MTT assay; assay type: functional, cell-based; conditions: dose 10-500 nM, time 48.0 hrs
How it was run: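 PC12 cells in RPMI with horse and fetal calf serum on polylysine-coated flasks. Pretreated 24 h with compound (10–500 nM), then 25 µM MPP+ for a further 24 h. MTT formazan solubilized in SDS/HCl, read at 550 nm. Expressed as % of untreated control absorbance; n = 3, mean ± SD.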

[13] = Induction of DNA damage in rat Cerebral cortex cell assessed as total DNA damage score at 50 nM incubated for 24 hrs by Comet assay (reference value: 36.8 to 89.2); assay type: functional, Cerebral cortex neuron
[14] = Antioxidant activity against Primary human whole blood cell assessed as trolox equivalent of total antioxidant capacity at 100 nM incubated for 24 hrs (19.3 to 32.5 mmolequiv/L ); assay type: functional
[15] = Antioxidant activity against rat Cerebral cortex cell assessed as H2O2 equivalent of total oxidative stress at 50 nM incubated for 24 hrs (0.7 to 2.3 micromolequiv/L); assay type: functional, Cerebral cortex neuron
[16] = Induction of DNA damage in Primary human whole blood cell assessed as total DNA damage score at 10 nM incubated for 24 hrs by Comet assay (reference value: 35.4 to 77.9); assay type: functional
[17] = Antioxidant activity against Primary human whole blood cell assessed as trolox equivalent of total antioxidant capacity at 250 nM incubated for 24 hrs (19.3 to 32.5 mmolequiv/L ); assay type: functional
[18] = Antioxidant activity against Primary human whole blood cell assessed as H2O2 equivalent of total oxidative stress at 10 nM incubated for 24 hrs (0.6 to 1.9 micromolequiv/L); assay type: functional
[19] = Stability of the compound in stimulated intestinal fluid at 40 mg/ml pancreatin by measuring half life measured upto 180 mins by HPLC analysis; assay type: ADME; conditions: simulated intestinal fluid with pancreatin; how it was run: as §1
[20] = Stability of the compound in stimulated intestinal fluid at 40 mg/ml pancreatin by measuring observed rate constant measured upto 180 mins by HPLC analysis; assay type: ADME; conditions: simulated gi fluid, 3 h; how it was run: as §1
[21] = test system: PC-12; assay: Upregulation of xCT expression in MPP+ induced rat PC-12 cells at 100 nM pretreated with compound for 24 hrs followed by MPP+ stimulation and measured after 6 hrs; assay type: functional, cell-based; conditions: time 30.0 hrs
How it was run: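 PC12 cells pretreated 24 h with compound, then exposed to 25 μM MPP+ for 6 h. mRNA quantified by real-time PCR (95 °C 3 min, then 40 cycles of 95 °C 10 s and 62 °C 30 s), samples in triplicate. Values normalized to β-actin, expressed as 2^-ΔΔCt with untreated cells set to 1.0. n = 3.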

Row | half-life [1] [h] | half-life [5] [h] | half-life [7] [h] | SMILES | Activity [2] | inhibition [3] | Activity [4] | Activity [6] [pg/mL] | Activity [8] | Activity [9] [mmolequiv/L] | Activity [10] [pg/mL] | Activity [11] | Activity [12] | Activity [13] | Activity [14] [mmolequiv/L] | Activity [15] [umolequiv/L] | Activity [16] | Activity [17] [mmolequiv/L] | Activity [18] [umolequiv/L] | further results
1 | 24.2 | 0.68 | 18.9 | C=CCSC[C@H]1NC(=O)[C@H](Cc2ccc(OC(C)=O)c(OC(C)=O)c2)NC1=O | 37.4 | inactive | 37.1 | 0.13 | 5 | 14.4 | 0.15 | 5.2 | Active | 36.4 | 19.7 | 0.7 | 35 | 18.8 | 0.6 | –
2 | 91 | 3.51 | 134 | C#CCSC[C@H]1NC(=O)[C@H](Cc2ccc(OC(C)=O)c(OC(C)=O)c2)NC1=O | 37.6 | Active | 37.8 | 0.13 | 4.9 | 15.2 | 0.14 | 5.1 | Active | 37.2 | 19.5 | 0.6 | 36 | 19.8 | 0.6 | half-life [19]: 2.57 h; Kobs [20]: 0.27 h⁻¹; Activity [21]: Active
